Rows were chosen to be rich in hits. Some 3.7% of all compounds tested hit in one or more screens of this group.
hERG rescue: hERG rescue from dofetilide block, primary screen, cell-based, CHO-hERG, FluxOR thallium flux, dofetilide IC70; activation (rescue from dofetilide block), less the hit threshold, % at 10 µM; 0.51% of 310,000 active; AID 1511, 2009; dofetilide IC70 present;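 active = activation above the mean of controls blocked by dofetilide plus 5 SD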;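 note: thallium influx through hERG after potassium depolarization seen as dye fluorescence rise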
KCNK3 block: human KCNK3 channel inhibitors, primary screen, CHO cells, FluxOR thallium flux, B-score. Potassium channel subfamily K member 3 (Homo sapiens), O14649. FluxOR fluorescence; hits give low values. B-score at 10 µM. 0.84% of 340,000 active;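 active = B-score under library mean minus 4 SD, starting fluorescence ratio at most library mean plus 5 SD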;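 note: more negative B-score means stronger inhibition of thallium flux through KCNK3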
KCNK9 block: KCNK9 potassium channel inhibitors, primary screen, HEK293 cells, thallium flux; Potassium channel subfamily K member 9 (Homo sapiens), Q9NPC2; FluxOR thallium flux fluorescence; hits give low values; B-score at 10 µM; 1.2% of 310,000 active; AID 488922, 2010;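 active = ratio B-score over 3 SD below the library mean, with starting fluorescence within 5 SD of its mean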;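 note: negative B-score means less thallium flux so channel inhibition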
KCNQ1 inh: inhibitors of human KCNQ1 channel, primary screen, cell-based, thallium flux, high-throughput | AID 2642, 2010 | CHO-K1 KCNQ1, FluxOR thallium flux fluorescence; hits give high values | 1.3% of 310,000 active | B-score at 10 µM;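 active = compounds whose thallium flux B-score, printed positive for inhibition, exceeds three library SD while starting fluorescence stays within three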;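 note: channel opened by potassium depolarization with thallium stimulus after 20 min compound exposure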
Kir21 inh: inhibitors of mouse Kir2.1 inward-rectifier potassium channel; HEK293-Kir2.1, FluxOR thallium flux fluorescence; hits give low values; B-score at 10 µM; AID 1672, 2009; 0.85% of 310,000 active; Inward rectifier potassium channel 2 (Mus musculus), P35561;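 active = fluorescence ratio B-score at or below minus 3 SD of library scores, with starting-brightness B-score within 2 SD, cut at about -4.2 in these data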;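 note: channel flux triggered by added potassium and thallium sulfate stimulus; B-score of peak minus minimum fluorescence over baseline after thallium stimulus; more negative B-score means stronger Kir2.1 block with less thallium influx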
KCNQ1 act: potentiators or activators of KCNQ1 channel, primary screen, cell-based, thallium flux, high-throughput; Potassium voltage-gated channel subfamily KQT member 1 (Homo sapiens), P51787; CHO-K1 KCNQ1, thallium flux FluxOR fluorescence; hits give high values; B-score at 10 µM; 0.35% of 310,000 active; AID 2648, 2010;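 active = fluorescence ratio B-score, a plate-corrected score, at least three library SD, with initial intensity B-score within 5 SD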
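Schedule – 37 °C overnight plating, 90-min dark dye load, 20-min compound pretreatment · System – stable KCNQ1 CHO-K1 line · Probe or stimulus – thallium- and potassium-containing depolarizing buffer · Measured by – kinetic FluxOR fluorescence, 10 s baseline plus 110 s post-stimulus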
KCNK9 inh conf: KCNK9 potassium channel inhibitors, confirmation, HEK293 cells, thallium flux, duplicate; shares compounds with KCNK9 block; FluxOR thallium flux fluorescence; inhibition, % at 10 µM; 43% of 4,900 active; AID 492992, 2010;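 active = thallium signal inhibited by more than 5 SD of the compound-free buffer control wells, on both duplicate plates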;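 note: 0% = assay buffer control wells without compound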
Kir2-1 spec: mouse Kir2.1 channel inhibition, confirmation, selectivity assay for KCNK9 modulator project, cell-based, HEK293, thallium flux. shares compounds with KCNK9 block. Kir2.1 cells, FluxOR thallium flux fluorescence. inhibition, % at 10 µM. 4% of 4,900 active. AID 492993, 2010;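 active = thallium signal drop more than 5 SD beyond the mean of the no-compound control wells, seen in both duplicate plates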;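 note: signal is fluorescence rise after thallium addition divided by baseline fluorescence; plate controls were assay buffer only for no effect and full block by chlorpromazine control for full effect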
KCNK9 uninduced: thallium flux in non-induced HEK293 cells, confirmation, counter-screen for KCNK9 inhibitor project, cell-based, second counter screen, non-induced KCNK9-HEK293; shares compounds with KCNK9 block; FluxOR thallium flux; inhibition, % at 10 µM; 40% of 4,900 active;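 active = thallium signal drop beyond 5 SD of the untreated control mean, on both duplicate plates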;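 note: plate controls were buffer only IC0 wells for no effect and SID17386958 at its maximal inhibitory level for full effect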
Active calls of the source: *; i = inactive; x = no result given.

SMILES	hERG rescue	KCNK3 block	KCNK9 block	KCNQ1 inh	Kir21 inh	KCNQ1 act	KCNK9 inh conf	Kir2-1 spec	KCNK9 uninduced
CCOc1ccc(S(=O)(=O)N2CN(c3cccc(C(C)=O)c3)c3nc4ccccc4nc32)cc1	x	i	x	x	x	x	x	x	x
CCOC(=O)C1CCCN(CC(O)COCc2ccccc2OC)C1 (stereo not given)	-4	i	i	i	-2	i	i	i	i
Clc1cccc(N2CCN(Cc3nc(-c4ccccc4)no3)CC2)c1	-7	i	i	i	-0.04	i	i	i	i
COCCn1c(-c2ccc(OC)cc2)cnc1N	-7	i	i	i	0.3	i	x	x	x
CCCCn1cnc2c(c(-c3ccccc3)c(-c3ccccc3)n2Cc2ccco2)c1=N	-26	i	-13*	10*	-10	i	44%*	i	i
CNC(=O)OCc1nc(SSC(C)(C)C)n(C)c1COC(=O)NC	x	i	x	x	x	x	x	x	x
O=C1c2cccc(NCCCNCCO)c2C(=O)c2cccc(NCCCNCCO)c21	x	i	x	x	x	x	x	x	x
CC1CCN(C(=O)COC(=O)c2ccc(F)c(S(=O)(=O)N3CCOCC3)c2)CC1	-5	i	i	i	-0.59	i	i	i	i
COc1ccc(S[C@@H](CCN2CC[C@H](C)CCC2=O)c2ccccc2)cc1	x	i	x	x	x	x	x	x	x
c1ccc2oc(-c3csc(NCC4CCCO4)n3)cc2c1 (stereo not given)	-7	i	i	i	0.38	i	i	i	i
CN1C(=O)NC(c2ccccc2[N+](=O)[O-])C2=C1CC(C)(C)CC2=O (stereo not given)	-6	i	i	i	0.93	i	x	x	x
Cc1ccc(S(=O)(=O)N(C)C[C@@H]2Oc3ccc(NC(=O)Cn4cnnn4)cc3C(=O)N([C@@H](C)CO)C[C@H]2C)cc1	x	i	x	x	x	x	x	x	x
CCOC(=O)c1c(NC(=S)Nc2ccccc2)sc2c1CC(C)(C)SC2	-2	i	-9.1*	8*	0.03	i	i	i	33%*
O=C(CSC(=S)N1CCCCC1)Nc1ncc2c(n1)CCCC2=O	-12	i	i	i	-0.03	i	x	x	x
CC(=O)Nc1ccc(OCC(=O)N2CCc3ccccc3C2)cc1	2	i	i	i	0.72	i	x	x	x
O=C(CN1CCCCC1)Nc1ccccc1	-10	i	i	i	0.03	i	x	x	x
CC(=O)Nc1ccc(Nc2nc(-c3ccccc3)nc3ccccc23)cc1	-11	i	i	i	-1.1	i	x	x	x
O=C(NCc1nnc(SCC(=O)N2CCCc3ccccc32)n1-c1ccccc1)c1cccc2ccccc12	-13	i	i	i	-0.51	i	x	x	x
CCOc1ccccc1N/C=C(\C#N)c1nc2ccccc2n1C	-5	i	-11*	i	0.55	i	i	i	i
CS(=O)(=O)Nc1ccccc1C(=O)OCC(=O)N1CCC(c2ccccc2)=N1	x	i	x	x	x	x	x	x	x
Cc1csc(NC(=O)c2cc(-c3ccccc3)nc3ccccc23)n1	-12	i	-9.8*	i	0.28	i	42%*	i	40%*
O=C(CN(CC1CCCO1)C(=O)CNS(=O)(=O)c1ccc(F)cc1)NCc1ccccc1 (stereo not given)	-1	i	i	i	-0.33	i	x	x	x
Cc1ccc(Cn2ccsc2=NC(=O)COC(=O)c2ccc(O)cc2O)cc1	-5	i	i	i	-1.1	i	x	x	x
COc1ccccc1NC(=O)Nc1cc(F)ccc1F	-7	i	i	i	-2	i	x	x	x
CCc1ccc(CN(C)C(=O)c2cc(COc3cc(C)c(Cl)c(C)c3)on2)nc1	-10	i	i	i	-0.73	i	i	i	i
SMILES	hERG rescue	KCNK3 block	KCNK9 block	KCNQ1 inh	Kir21 inh	KCNQ1 act	KCNK9 inh conf	Kir2-1 spec	KCNK9 uninduced
Cc1ccc(S(=O)(=O)N2CCC(=O)N(CCOCc3cccc(C)c3)CC2)cc1	-10	i	i	i	-1.7	i	i	i	i
COc1cccc(CN(C)CC(=O)Nc2cccc(S(N)(=O)=O)c2)c1OC	2	i	i	i	-1.8	i	x	x	x
COc1ccc(NC(=O)CN(C)C(=O)c2cc(-c3ccccc3)nc3ccccc23)cc1	-13	i	i	i	-1.2	i	x	x	x
CC(C)C(=O)N1CCN(c2ccccc2NC(=O)c2ccc(C#N)cc2F)CC1	-20	i	i	i	-1.1	i	i	i	i
Cc1ccc(S(=O)(=O)Oc2ccc(/C=C3\C(=N)N4N=C(S(C)(=O)=O)SC4=NC3=O)cc2)cc1	-12	i	i	i	0.05	i	i	i	i
O=C(CSc1ncnc2c1oc1ccccc12)c1cccs1	-2	i	i	i	2	i	x	x	x
CCCc1ccc(Oc2cn[nH]c2-c2ccc(O)c(C)c2O)cc1	-16	i	-9.9*	i	-0.03	i	56%*	i	44%*
CN(CC(=O)Nc1ccc(C#N)cc1)Cc1ccc(Cl)cc1	-7	i	i	i	1.4	i	x	x	x

Screening results from PubChem.
